The results in this text go back to ChEMBL document CHEMBL3046278, “Design, synthesis and antifungal/insecticidal evaluation of novel cinnamide derivatives” (2011).

In general, inhibition refers to the relative decrease from the control value, in per cent.

What all share (type): functional
One assay deals with Rhizoctonia solani. Kind of assay: Antifungal activity against Rhizoctonia solani assessed as inhibition of mycelium growth at 50 ug/ml relative to control. The procedure, abridged: (§1)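 Mycelial growth inhibition on mycelial disks, compared with untreated control, using colony diameters: (control − treatment)/(control − disk diameter) × 100. Run twice, four replicates each.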

The next assay relates to Sclerotinia sclerotiorum. Kind of assay: Antifungal activity against Sclerotinia sclerotiorum assessed as inhibition of mycelium growth at 50 ug/ml relative to control. The essentials: as §1
A further assay concerns Botrytis cinerea. Kind of assay: Antifungal activity against Botryotinia fuckeliana assessed as inhibition of mycelium growth at 50 ug/ml relative to control. The essentials:
as §1

For the next assay, the system named is Cytospora mali. Kind of assay: Antifungal activity against Valsa mali assessed as inhibition of mycelium growth at 50 ug/ml relative to control. The procedure, abridged:
as §1

In assay [1] the test system is Colletotrichum lindemuthianum. The experiment in a line: Antifungal activity against Colletotrichum lindemuthianum assessed as inhibition of mycelium growth at 50 ug/ml relative to control. The procedure, abridged: as §1
Another assay has as its system Phytophthora nicotianae. Kind of assay: Antifungal activity against Phytophthora parasitica assessed as inhibition of mycelium growth at 50 ug/ml relative to control. The essentials:
as §1

The subject of assay [2] is Bursaphelenchus xylophilus. Kind of assay: Nematicidal activity against Bursaphelenchus xylophilus assessed as mortality at 200 mg/L after 48 hr relative to control. The essentials:
(§2)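 Compounds dissolved in acetone and diluted with distilled water to a 200 mg L-1 working solution. Distilled water served as blank, triplicate. Mortality counted at 24, 48 and 72 h, then corrected against the negative control with Abbott's formula.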

The subject of assay [3] is Bursaphelenchus xylophilus. Kind of assay: Nematicidal activity against Bursaphelenchus xylophilus assessed as mortality at 200 mg/L after 72 hr relative to control. The procedure, abridged: as §2
The subject of assay [4] is Bursaphelenchus xylophilus. The experiment in a line: Nematicidal activity against Bursaphelenchus xylophilus assessed as mortality at 200 mg/L after 24 hr relative to control. The procedure, abridged: as §2

`COC(=O)Nc1nc2ccccc2[nH]1` [CARBENDAZIM]: the inhibition at 50 µg/mL in the assay on Rhizoctonia solani came out at 100%; with Sclerotinia sclerotiorum it was 100%; in the assay on Botrytis cinerea, 38%; in the assay on Cytospora mali, 100%; in [1] it was 82.1%; in the assay on Phytophthora nicotianae, 14.5%.

Consider `Cc1ccc(/C(=C/C(=O)NCCc2ccc(O)cc2)c2ccncc2)cc1`, for which the Activity is recorded as 16.7% in [2], 19.29% in assay [3] and 8.27% in [4]. For the same compound, the inhibition at 50 µg/mL is 10.3% in the assay on Rhizoctonia solani; 5.3% with Sclerotinia sclerotiorum; 47% in the assay with Botrytis cinerea; -2.3% with Cytospora mali; 28.4% in assay [1]; -17.7% in the assay with Phytophthora nicotianae.

`Cc1ccc(/C(=C/C(=O)NCCc2ccc(O)cc2)c2ccnc(Cl)c2)cc1`: the Activity in assay [2] turned out to be 12.65%; in [3], 14.2%; in assay [4], 7.56%. The inhibition at 50 µg/mL in the assay on Rhizoctonia solani was 72.9%; in the assay with Sclerotinia sclerotiorum, 29%; with Botrytis cinerea, 33%; in the assay on Cytospora mali, 29%; in [1] it was 16.4%; with Phytophthora nicotianae, -18.5%.

Turning to `COc1ccc(CCNC(=O)/C=C(\c2ccncc2)c2ccc(C)c(C)c2)cc1OC`, the figures for the Activity in assay [2], in [3] and in assay [4] were 16.33%, 19.29% and 13.65%, respectively. The inhibition at 50 µg/mL is 5.81% in the assay on Rhizoctonia solani; 11% with Sclerotinia sclerotiorum; 52% in the assay on Botrytis cinerea; 68% with Cytospora mali; 28.4% in [1]; -14.5% with Phytophthora nicotianae.

On to `Cc1ccc(/C(=C/C(=O)NCCc2ccccc2)c2ccnc(Cl)c2)cc1`, for which the Activity in assay [2] was found to be 28.13%; in [3] it was 35.35%; in assay [4] it was 15.8%. Moreover, the inhibition at 50 µg/mL was 93.9% in the assay on Rhizoctonia solani; 37% in the assay on Sclerotinia sclerotiorum; 44% in the assay with Botrytis cinerea; 48% in the assay on Cytospora mali; 59.7% in [1]; 24.4% in the assay on Phytophthora nicotianae.

Turning to `COc1ccc(CCNC(=O)/C=C(\c2ccnc(Cl)c2)c2ccc(C)c(C)c2)cc1OC`, the values for the Activity in assay [2], in assay [3] and in assay [4] were 17.81%, 21.64% and 8.63%, respectively. Besides, the inhibition at 50 µg/mL in the assay on Rhizoctonia solani came to 23.8%; in the assay on Sclerotinia sclerotiorum, 28%; in the assay with Botrytis cinerea it was 33%; with Cytospora mali, 36%; in assay [1], 23.9%; with Phytophthora nicotianae it was 14.2%.

On to `COc1ccc(CCNC(=O)/C=C(/c2ccc(C(C)(C)C)cc2)c2ccnc(Cl)c2)cc1OC`, for which the Activity is recorded as 38.82% in [2], 45.15% in [3] and 4.33% in assay [4]. Further, the inhibition at 50 µg/mL in the assay with Rhizoctonia solani is 14.8%; with Sclerotinia sclerotiorum, 53%; in the assay with Botrytis cinerea, 48%; in the assay on Cytospora mali, 18%; in [1], 22.4%; in the assay with Phytophthora nicotianae, -8.06%.

Regarding `N#Cc1c(Cl)c(Cl)c(Cl)c(C#N)c1Cl` [CHLOROTHALONIL], the inhibition at 50 µg/mL in the assay with Rhizoctonia solani was determined as 75.5%; with Sclerotinia sclerotiorum, 70%; with Botrytis cinerea it was 95%; in the assay on Cytospora mali, 88%; in the assay with Phytophthora nicotianae it was 63.7%.

`CC(C)(C)c1ccc(/C(=C/C(=O)N2CCOCC2)c2ccnc(Cl)c2)cc1` [PYRIMORPH]: the values for the inhibition at 50 µg/mL in the assay on Rhizoctonia solani and in the assay on Sclerotinia sclerotiorum were 97.2% and 79%, respectively.

`CO/C=C(/C(=O)OC)c1ccccc1Oc1cc(Oc2ccccc2C#N)ncn1` [AZOXYSTROBIN]: the inhibition at 50 µg/mL in the assay with Rhizoctonia solani came to 89%; in the assay on Sclerotinia sclerotiorum it was 100%; with Botrytis cinerea it was 80%; with Cytospora mali, 92%; in the assay with Phytophthora nicotianae it was 37.9%.
